ChEMBL document CHEMBL4325893, “Synthesis and antibacterial profiles of targeted triclosan derivatives” (2019)
≈ marks a conversion by molar mass, not a printed value.

Tests used:
Serratia marcescens = test: Antibacterial activity against Serratia marcescens OCC 217 after 18 hrs; type: functional; conditions: OCC 217, 18 h
In short: (§1)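 Broth microdilution in Nutrient Broth No. 2; stocks in ethanol diluted to 0.01–128 µg/ml (triclosan) or 0.25–256 µg/ml (glycosides). Overnight 37 °C NB2 cultures diluted 1 in 10^4 in saline and added to the dilutions. Incubation at 37 °C with agitation, OD read every 15 min; MIC is the lowest concentration preventing any OD rise after 18 h.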

Escherichia coli [1] = test: Antibacterial activity against Escherichia coli OCC 122 after 18 hrs; type: functional; conditions: OCC 122, 18 h; in short: as §1
Bacillus subtilis = test: Antibacterial activity against Bacillus subtilis NCTC 10073 after 18 hrs; type: functional; conditions: NCTC 10073, 18 h; in short: as §1
Escherichia coli [2] = test: Antibacterial activity against Escherichia coli ATCC 35218 after 18 hrs; type: functional; conditions: ATCC 35218, 18 h; in short: as §1
[3] = test system: Staphylococcus epidermidis; test: Antibacterial activity against Staphylococcus epidermidis 155 after 18 hrs; type: functional; conditions: Staphylococcus epidermidis, 155, 18 h; in short: as §1
Escherichia coli [4] = test: Antibacterial activity against Escherichia coli ATCC 11775 after 18 hrs; type: functional; in short: as §1
Citrobacter freundii = test: Antibacterial activity against Citrobacter freundii OCC 851 after 18 hrs; type: functional; conditions: OCC 851, 18 h; in short: as §1
[5] = Antibacterial activity against Salmonella enterica subspecies enterica serotype Pullorum OCC 273 after 18 hrs; type: functional, Salmonella enterica subsp. enterica serovar Pullorum; conditions: OCC 273, 18 h; in short: as §1
[6] = test system: Staphylococcus epidermidis; test: Antibacterial activity against Staphylococcus epidermidis ATCC 12228 after 18 hrs; type: functional; conditions: ATCC 12228, 18 h; in short: as §1
Aeromonas hydrophila = test: Antibacterial activity against Aeromonas hydrophila OCC 778 after 18 hrs; type: functional; conditions: OCC 778, 18 h; in short: as §1
[7] = test system: Staphylococcus epidermidis; test: Antibacterial activity against Staphylococcus epidermidis ATCC 14990 after 18 hrs; type: functional; conditions: ATCC 14990, 18 h; in short: as §1
[8] = test system: Staphylococcus haemolyticus; test: Antibacterial activity against Staphylococcus haemolyticus OCC 2223 after 18 hrs; type: functional; conditions: OCC 2223, 18 h
In short: (§2)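 Broth microdilution in Nutrient Broth No. 2. Ethanol stocks were diluted in broth to 0.01–128 µg/ml for triclosan and 0.25–256 µg/ml for glycosides. Overnight 37°C NB2 cultures were diluted 1 in 10^4 in saline and added to the wells. Plates were incubated at 37°C with OD read every 15 min after agitation. MIC was the lowest concentration giving no OD increase at 18 h.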

Streptococcus agalactiae = test: Antibacterial activity against Streptococcus agalactiae OCC 182 after 18 hrs; type: functional; conditions: OCC 182, 18 h; in short: as §2
Escherichia coli [9] = test: Antibacterial activity against Escherichia coli 700728 after 18 hrs; type: functional; conditions: Escherichia coli, 700728, 18 h; in short: as §1
[10] = Antibacterial activity against Salmonella enterica subspecies enterica serotype Arizonae OCC 706 after 18 hrs; type: functional, Salmonella enterica subsp. enterica serovar Arizonae; conditions: OCC 706, 18 h; in short: as §1
Escherichia coli [11] = test: Antibacterial activity against Escherichia coli ATCC 10536 after 18 hrs; type: functional; conditions: ATCC 10536, 18 h; in short: as §1
Staphylococcus aureus [12] = test: Antibacterial activity against Staphylococcus aureus ATCC 6538 after 18 hrs; type: functional; conditions: ATCC 6538, 18 h; in short: as §1
Escherichia coli [13] = test: Antibacterial activity against Escherichia coli NCTC 13216 after 18 hrs; type: functional; conditions: NCTC 13216, 18 h; in short: as §1
Streptococcus viridans = test: Antibacterial activity against Streptococcus viridans OCC 234 after 18 hrs; type: functional; conditions: OCC 234, 18 h; in short: as §2
Staphylococcus aureus [14] = test: Antibacterial activity against Staphylococcus aureus NCTC 13758 after 18 hrs; type: functional; conditions: NCTC 13758, 18 h; in short: as §1
Streptococcus pyogenes = test: Antibacterial activity against Streptococcus pyogenes ATCC 19615 after 18 hrs; type: functional; conditions: ATCC 19615, 18 h; in short: as §2
[15] = Antibacterial activity against Salmonella enterica subspecies enterica serotype Nottingham NCTC 7832 after 18 hrs; type: functional, Salmonella enterica subsp. enterica serovar Nottingham; conditions: NCTC 7832, 18 h; in short: as §1
Staphylococcus aureus [16] = test: Antibacterial activity against Staphylococcus aureus OCC 106 after 18 hrs; type: functional; conditions: OCC 106, 18 h; in short: as §1
[17] = test system: Salmonella enterica subsp. enterica serovar Abony; test: Antibacterial activity against Salmonella enterica subspecies enterica serotype Abony NCTC 6017 after 18 hrs; type: functional; conditions: NCTC 6017, 18 h; in short: as §1
Enterococcus faecalis = test: Antibacterial activity against Enterococcus faecalis ATCC 33186 after 18 hrs; type: functional; conditions: ATCC 33186, 18 h; in short: as §1
Klebsiella aerogenes = test: Antibacterial activity against Klebsiella aerogenes NCTC 8167 after 18 hrs; type: functional; conditions: NCTC 8167, 18 h; in short: as §1
Klebsiella pneumoniae = test: Antibacterial activity against Klebsiella pneumoniae ATCC 10031 after 18 hrs; type: functional; conditions: ATCC 10031, 18 h; in short: as §1
[18] = Antibacterial activity against Salmonella enterica subspecies enterica serotype Indiana OCC 597 after 18 hrs; type: functional, Salmonella enterica subsp. enterica serovar Indiana; conditions: OCC 597, 18 h; in short: as §1

Compound: OC[C@H]1O[C@H](Oc2cc(Cl)ccc2Oc2ccc(Cl)cc2Cl)[C@@H](O)[C@@H](O)[C@@H]1O
- MIC (Serratia marcescens): > 256 µg/mL
- MIC (Escherichia coli [1]): 4 to 64 µg/mL (≈ 8.86 to 142 µM)
- MIC (Bacillus subtilis): 128 µg/mL (≈ 283 µM)
- MIC (Escherichia coli [2]): 4 to 64 µg/mL (≈ 8.86 to 142 µM)
- MIC [3]: 4 to 8 µg/mL (≈ 8.86 to 17.7 µM)
- MIC (Escherichia coli [4]): 4 to 64 µg/mL (≈ 8.86 to 142 µM)
- MIC (Citrobacter freundii): 64 µg/mL (≈ 142 µM)
- MIC [5]: 16 to 64 µg/mL (≈ 35.4 to 142 µM)
- MIC [6]: 4 to 8 µg/mL (≈ 8.86 to 17.7 µM)
- MIC (Aeromonas hydrophila): > 256 µg/mL
- MIC [7]: 4 to 8 µg/mL (≈ 8.86 to 17.7 µM)
- MIC [8]: 8 µg/mL (≈ 17.7 µM)
- MIC (Streptococcus agalactiae): 128 µg/mL (≈ 283 µM)
- MIC (Escherichia coli [9]): 4 to 64 µg/mL (≈ 8.86 to 142 µM)
- MIC [10]: 16 to 64 µg/mL (≈ 35.4 to 142 µM)
- MIC (Escherichia coli [11]): 4 to 64 µg/mL (≈ 8.86 to 142 µM)
- MIC (Staphylococcus aureus [12]): 2 to 8 µg/mL (≈ 4.43 to 17.7 µM)
- MIC (Escherichia coli [13]): 4 to 64 µg/mL (≈ 8.86 to 142 µM)
- MIC (Streptococcus viridans): 128 µg/mL (≈ 283 µM)
- MIC (Staphylococcus aureus [14]): 2 to 8 µg/mL (≈ 4.43 to 17.7 µM)
- MIC (Streptococcus pyogenes): 32 µg/mL (≈ 70.8 µM)
- MIC [15]: 16 to 64 µg/mL (≈ 35.4 to 142 µM)
- MIC (Staphylococcus aureus [16]): 2 to 8 µg/mL (≈ 4.43 to 17.7 µM)
- MIC [17]: 16 to 64 µg/mL (≈ 35.4 to 142 µM)
- MIC (Enterococcus faecalis): 256 µg/mL (≈ 567 µM)
- MIC (Klebsiella aerogenes): 32 µg/mL (≈ 70.8 µM)
- MIC (Klebsiella pneumoniae): 4 µg/mL (≈ 8.86 µM)
- MIC [18]: 16 to 64 µg/mL (≈ 35.4 to 142 µM)
